This test concerns γ-secretase. It is filed as in vivo, J20 hAPP transgenic mice. The procedure, abridged:
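Mice of either sex, probe guide in left hippocampus (bregma −3.1 mm, 2.5 mm lateral, 1.2 mm below dura, 12° angle), freely moving in Raturn cages on 12 h light/dark. γ-Secretase inhibitor 3 mg/kg i.p. given during ongoing microdialysis; hourly dialysates in refrigerated collector. Aβ38/40/42 by multiplex electrochemiluminescence (C-terminal-specific capture, SULFO-TAG 6E10 detection), in duplicate; half-lives calculated.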

Structures are written as SMILES.

Consider one compound from PMC3227224 (The Journal of neuroscience : the official journal of the …, 2011).

Regarding `C[C@H](NC(=O)Cc1cc(F)cc(F)c1)C(=O)N[C@H]1N=C(c2ccccc2)c2ccccc2N(C)C1=O` [Compound E], under “3 mo tg (plaque-free) J20 mice, Compound E 3 mg/kg i.p. at time 0 h, ISF sampled hourly at 1 μl/min, Aβ ELISA”, the “t1/2 of decline of total ISF Aβ after Compound E” value is on record as ~ 2 h. Moreover, the “ISF Aβ38, Aβ40 and Aβ42 after Compound E in young mice” value (young plaque-free (3 mo) tg mouse, first 5 h after Compound E 3 mg/kg i.p.) is “all 3 peptides fell together”.
